What is called Ki is a measure of affinity in units of concentration, obtained from inhibition or displacement. Read a high Ki as weaker binding. For orientation: IC50 means the concentration that inhibits the measured activity by half.

One assay addresses Glutamate NMDA receptor. Briefly: Binding affinity against phencyclidine (PCP) site of N-methyl-D-aspartate glutamate receptor from rat brain, using [3H]- TCP as radioligand. In outline: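 Male Sprague-Dawley rat whole-brain membranes, washed by repeated homogenization/centrifugation in 50 mM Tris-HCl pH 7.7, frozen at -70 °C, assayed in 5 mM Tris-HCl at 0.5 mg protein/tube. [3H]TCP about 1 nM final with varying compound concentrations, 25 min at room temperature. Nonspecific binding with 100 μM PCP. Filtration, scintillation counting, Ki calculated. At least three determinations in triplicate.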

Assay [1] can be described thus: Neuroprotection was determined against NMDA induced cell death in cultured mouse cortical neuron. Type of assay: functional. The essentials:
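Primary cortical neurons from Swiss-Webster mouse embryos at 16 days post conception, trypsinized, plated at 50 000 cells/well, cytosine arabinoside from day 5, used on day 13. Cells were washed and exposed 30 min to 500 µM NMDA with or without varying concentrations of test agent in MEM, then returned to MEM alone. MK-801 10 µM served as positive control.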

On Glutamate NMDA receptor, `Cn1nc[n+]2c1C1c3ccccc3C2CC1(c1ccoc1)c1ccoc1` (configuration not stated) displayed a Ki of 14 nM.
In turn, `c1ccc(-n2cc[n+]3c2C2c4ccccc4C3CC2(c2ccoc2)c2ccoc2)cc1` (configuration not stated) displayed a Ki on Glutamate NMDA receptor of 52 nM.
As for `c1ccc2c(c1)C1CC(c3ccoc3)(c3ccoc3)C2c2scc[n+]21` (configuration not stated), the Ki on Glutamate NMDA receptor worked out at 2.9 nM. In assay [1], this compound had an IC50 of 50 nM.
For the compound `c1ccc2c(c1)C1CC(c3ccoc3)(c3ccoc3)C2c2cccc[n+]21` (configuration not stated), the IC50 in assay [1] was 45 nM.
At Glutamate NMDA receptor, `C1=C[N+]2=C(C1c1cccc3ccccc13)C1c3ccccc3C2CC1(c1ccoc1)c1ccoc1` (configuration not stated) displayed a Ki of 329 nM.
Still for that read-out and setting: to `c1ccc(C(c2ccccc2)n2cc[n+]3c2C2c4ccccc4C3CC2(c2ccoc2)c2ccoc2)cc1` (configuration not stated) belongs 306 nM; to `CCOC1(OCC)C2c3ccccc3C([n+]3ccn(Cc4ccccc4)c32)C1(C)C` (configuration not stated), 10 nM; to `CCCCn1cc[n+]2c1C1c3ccccc3C2CC1(c1ccoc1)c1ccoc1` (configuration not stated), 36 nM.
Compound `c1ccc2c(c1)C1CC(c3ccoc3)(c3ccoc3)C2c2n(Cc3ccc4ccccc4c3)cc[n+]21` (configuration not stated) yielded a Ki at Glutamate NMDA receptor of 330 nM.
As for `CCOC1(OCC)C2c3ccccc3C([n+]3ccccc32)C1(C)C` (configuration not stated), it took 60 nM to reach half-maximal inhibition in assay [1] (IC50).
Compound `c1ccc(CCCn2cc[n+]3c2C2c4ccccc4C3CC2(c2ccoc2)c2ccoc2)cc1` (configuration not stated) had a Ki on Glutamate NMDA receptor of 68 nM.
`CCOC1(OCC)C2c3ccccc3C([n+]3ccsc32)C1(C)C` (configuration not stated) returned a Ki on Glutamate NMDA receptor of 6.1 nM. In assay [1], this compound registered an IC50 of 173 nM.
Consider `CCOC1(OCC)C2c3ccccc3C([n+]3ccn(C)c32)C1(C)C` (configuration not stated), for which the Ki at Glutamate NMDA receptor is 8.2 nM. This compound also gave an IC50 in assay [1] of 53 nM.
Compound `Cn1cc[n+]2c1C1c3ccccc3C2CC1(c1ccoc1)c1ccoc1` (configuration not stated) displayed a Ki at Glutamate NMDA receptor of 2.9 nM. For the same compound, the IC50 in assay [1] was 257 nM.
Regarding `CCOC1(OCC)C2c3ccccc3C([n+]3cnn(C)c32)C1(C)C` (configuration not stated), the Ki at Glutamate NMDA receptor worked out at 30 nM.
For the compound `c1ccc(Cn2cc[n+]3c2C2c4ccccc4C3CC2(c2ccoc2)c2ccoc2)cc1` (configuration not stated), on Glutamate NMDA receptor, the Ki amounted to 7.7 nM. Also, the IC50 in assay [1] is 42 nM.
In assay [1], `C[C@]12N[C@H](Cc3ccccc31)c1ccccc12` [DIZOCILPINE] yielded an IC50 of 67 nM.

The record behind these values is ChEMBL document CHEMBL1128370, “Novel NMDA antagonists: replacement of the pyridinium ring of 6,11-ethanobenzo[b]quinolizinium cations with heteroisoquinolinium cations” (J Med Chem, 1995).
